Results on five compounds are retold here after ChEMBL document CHEMBL2062504, “Diterpenoid alkaloids from the lateral root of Aconitum carmichaelii” (J Nat Prod, 2012).

The source made the active and inactive calls. No cut-off for these calls is given here.

Data set [1] deals with Mus musculus. The data set can be described thus: Toxicity in mouse acetic acid writhe model assessed as mortality at 5 mg/kg, ip. It counts as organism-based. The arrangement: dose 5 mg/kg, route intraperitoneal. The settings on record: in vivo. Put shortly: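 Mice given 5 mg/kg ip in the acetic acid-induced writhing test; deaths recorded, alongside percent reduction of writhes versus blank control.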

Data set [2] in a line: Toxicity in ip dosed mouse acetic acid wrtihe model. The format is organism-based. Particulars: in vivo. Put shortly: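 Acute toxicity in mice dosed intraperitoneally, reported as LD50 in mg/kg.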
Data set [3] concerns Mus musculus. The data set can be described thus: Analgesic activity in mouse assessed as reduction in acetic acid-induced writhing at 0.5 mg/kg, ip relative to vehicle-treated control. The format is functional. The arrangement: scale not given: the % may be the effect or the level left. Particulars: route intraperitoneal. Put shortly:
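Acetic acid-induced writhing test in mice. Compound given intraperitoneally at 0.5 mg/kg. Analgesia expressed as percent reduction in number of writhes versus blank control.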
(Writhing tests count abdominal constrictions after an irritant is injected.)

In data set [4] the test system is Liver microsomes. The data set can be described thus: Antioxidant activity in rat liver microsome assessed as inhibition of FeSO4-induced lipid peroxidation at 10 uM incubated for 15 mins prior to FeSO4-challenge measured after 15 mins by modified thiobarbituric acid method. It counts as functional. On the technique in general: Liver microsomes are vesicles of endoplasmic reticulum, rich in cytochrome P450 enzymes.

The test system of data set [5] is WB-F344. The data set can be described thus: Hepatoprotective activity against DL-galactosamine-induced cell death in rat WB-F344 cells at 10 uM incubated for 1 hr prior to DL-galactosamine-challenge measured after 24 hrs by MTT assay. The format is functional, cell-based.
Data set [6] deals with Peritoneal macrophage cell. The data set can be described thus: Antiinflammatory activity in mouse peritoneal macrophages assessed as inhibition of nitric oxide production at 10 uM. It counts as functional, cell-based.
Data set [7] relates to BGC-823. The data set can be described thus: Cytotoxicity against human BGC823 cells at 10 uM after 96 hrs by MTT assay. The format is functional, cell-based. Background: Tetrazolium dyes change colour on reduction, which living cells bring about.
For data set [8], the system named is A549. Kind of data set: Cytotoxicity against human A549 cells at 10 uM after 96 hrs by MTT assay. It counts as functional, cell-based.
For data set [9], the system named is MCF7. The data set can be described thus: Cytotoxicity against human MCF7 cells at 10 uM after 96 hrs by MTT assay. It counts as functional, cell-based.
The test system of data set [10] is KETR3. Kind of data set: Cytotoxicity against human Ketr3 cells at 10 uM after 96 hrs by MTT assay. It counts as functional, cell-based.
For data set [11], the system named is Bel-7402. Kind of data set: Cytotoxicity against human Bel7402 cells at 10 uM after 96 hrs by MTT assay. The format is functional, cell-based.
The subject of data set [12] is HCT-8. Kind of data set: Cytotoxicity against human HCT8 cells at 10 uM after 96 hrs by MTT assay. The format is functional, cell-based.
Data set [13] concerns Mus musculus. The data set can be described thus: Analgesic activity in mouse assessed as reduction in acetic acid-induced writhing at 5 mg/kg, ip relative to vehicle-treated control. The arrangement: scale not given: the % may be the effect or the level left. The settings on record: route intraperitoneal. It counts as functional. Put shortly: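 Mice dosed ip at 5 mg/kg, then given acetic acid to provoke writhing. Writhes were counted, and the value is the percent reduction in writhes compared with a blank control group, reported as mean ± deviation.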

Data set [14] relates to PC-12. The data set can be described thus: Neuroprotective activity against serum starvation-induced cell death in rat PC12 cells assessed as cell viability at 10 uM incubated for 24 hrs prior to serum starvation measured after 24 hrs by MTT assay (reference value: 55.1+/-4.2%). It counts as functional. The settings on record: read-out: Activity.

What is called LD50 is the dose expected to kill half of the subjects tested. Take `COC[C@@]12CC[C@H](OC)[C@]34C([C@H]([C@H](OC)[C@H]13)[C@]1(OC(C)=O)[C@H]3[C@@H](OC(=O)c5ccccc5)[C@](O)(C[C@H]34)[C@H](OC)[C@@H]1O)N(C)C2`: the results for the Activity result in data set [1] and in data set [3] were “Toxic” and 30%, respectively. This compound also gave an LD50 in data set [2] of 4.37 mg/kg. Besides, the inhibition result in data set [4] and in data set [6] was “inactive” throughout. Besides, the outcome in [5], in [7], in [8], in [9], in data set [10] and in data set [11] was inactive. Further, in data set [12], the outcome was inactive.

Regarding `COC[C@]12CN(C)C3[C@@H]4[C@H](OC)[C@H]1[C@@]3([C@@H](OC)C[C@H]2O)[C@]1(O)C[C@@]2(O)[C@H](OC(=O)c3ccccc3)[C@@H]1[C@]4(OC)[C@@H](O)[C@@H]2OC` (stereo in doubt; 8), the Activity in data set [13] was determined as 56%.

Turning to `COC[C@]12CN(C)C3[C@@H]4[C@H](OC)[C@H]1[C@@]3([C@@H](OC)C[C@H]2O)[C@]1(O)C[C@@]2(O)[C@H](OC(=O)c3ccccc3)[C@@H]1[C@]4(OC)[C@@H](O)[C@@H]2OC` (stereo in doubt; 7), in data set [13], the Activity is recorded as 35%.

For `COC[C@@]12CC[C@H](OC)[C@]34C(C([C@H](OC)[C@H]13)[C@]1(OC(C)=O)[C@H]3[C@@H](OC(=O)c5ccccc5)[C@](O)(C[C@H]34)[C@@H](OC)[C@@H]1O)N(C)C2` [HYPACONITINE], the Activity result in data set [1] is “Toxic”; in data set [3], 36%. In [2], this compound gave an LD50 of 2.65 mg/kg. The inhibition result in [4] and in data set [6] was “inactive” throughout. Moreover, the outcome in data set [5], in data set [7], in [8], in data set [9], in data set [10] and in data set [11] was inactive. Besides, in data set [12], the result was inactive.

Turning to `CCN1C[C@]2(COC)CC[C@H](OC)[C@]34C1[C@H]([C@H](O)[C@H]23)[C@]1(OC)[C@H]2[C@@H](OC(=O)c3ccccc3)[C@H](C[C@H]24)[C@@H](OC)[C@@H]1O`, in [14], the viability at 10 µM was found to be 75.8%. Also, the inhibition entry in [4] and in data set [6] was “inactive” in each case. Also, the result in data set [5], in [7], in [8], in [9], in data set [10] and in [11] was inactive. The result in data set [12] was inactive.
